Measured values reported in ChEMBL document CHEMBL3112542, “Synthesis of triazole-functionalized 2-DOS analogues and their evaluation as A-site binders” (Bioorg Med Chem Lett, 2014).
Values after ≈ are worked out from the molar mass of the structure shown.

Experiments:
Pseudomonas aeruginosa = experiment: Antimicrobial activity against Pseudomonas aeruginosa ATCC 27853 after 18 hrs by microdilution method; format: functional; settings: ATCC 27853, 18 h
Staphylococcus aureus = experiment: Antimicrobial activity against Staphylococcus aureus ATCC 29213 after 18 hrs by microdilution method; format: functional; settings: ATCC 29213, 18 h
Escherichia coli = experiment: Antimicrobial activity against Escherichia coli ATCC 25922 after 18 hrs by microdilution method; format: functional; settings: ATCC 25922, 18 h
[1] = Binding affinity to Escherichia coli rRNA A site after 30 mins by luciferase transcription/translation assay
Summary of the method: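 Coupled bacterial transcription-translation run in E. coli extract. IC50 taken from 2 replicate experiments per compound, each in duplicate (14%).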

[2] = Binding affinity to 2AP-labeled duplex RNA oligonucleotide ribosomal decoding site (unknown origin) by fluorescence spectrophotometry
Summary of the method: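 Decoding-site RNA model oligonucleotide with 2-aminopurine replacing flexible A1492. Binding followed by enhancement of 2AP fluorescence emission. Values averaged from 3 replicate experiments per compound (10%).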

MIC (Pseudomonas aeruginosa) [µg/mL]	MIC (Staphylococcus aureus) [µg/mL]	MIC (Escherichia coli) [µg/mL]	IC50 [1] [µM]	EC50 ([2]; read-out: EC50) [µM]	EC50 [2]	Structure (SMILES)
> 1000	129 (≈ 313 µM)	> 1000	730	3	–	N[C@@H]1C[C@H](N)[C@@H](O)[C@H](OCc2cn(CCO)nn2)[C@H]1OCC(=O)N1CCCCC1
> 820	102 (≈ 312 µM)	> 820	104	0.017	–	NCC[C@H](O)C(=O)N[C@H]1C[C@@H]2[C@H](OCc3cnnn32)[C@@H](O)[C@@H]1O
> 700	88 (≈ 360 µM)	> 700	468	–	Not Active	N[C@H]1C[C@@H](n2cc(CO)nn2)[C@H](O)[C@@H](O)[C@@H]1O
157 (≈ 313 µM)	78 (≈ 156 µM)	235 (≈ 469 µM)	22.6	62	–	N[C@@H]1C[C@H](NC(=O)NCCO)[C@@H](O)[C@H](OCC(=O)N2CCOCC2)[C@H]1OCc1cn(CCO)nn1
> 840	52.5 (≈ 199 µM)	> 840	475	8.7	–	NCC[C@H](O)C(=O)N[C@H]1C[C@@H](N)[C@H](O)[C@@H](O)[C@@H]1O
283 (≈ 1250 µM)	> 565	283 (≈ 1250 µM)	317	53	–	N[C@H]1C[C@@H]2[C@H](OCc3cnnn32)[C@@H](O)[C@@H]1O (single isomer, unassigned)
> 1000	60 (≈ 174 µM)	> 1000	66.5	–	Not Active	NCC[C@H](O)C(=O)N[C@H]1C[C@@H](n2cc(CO)nn2)[C@H](O)[C@@H](O)[C@@H]1O
> 870	109 (≈ 350 µM)	> 870	55.5	22.4	–	NCCCC(=O)N[C@H]1C[C@@H]2[C@H](OCc3cnnn32)[C@@H](O)[C@@H]1O
